Assay results taken from ChEMBL document CHEMBL1255409, “In vitro activity of ceftaroline against 623 diverse strains of anaerobic bacteria” (2010).
In brackets after ≈: the same amount, converted by molar mass.

How the values were obtained:
[1] = tested on: Bacteroides fragilis; assay: Antimicrobial activity against Bacteroides fragilis under anaerobic conditions after 44 hrs by CLSI-M11-47 protocol based agar dilution method; assay type: functional
Method in brief: (§1)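 Reference agar dilution per CLSI M11-A7 with plates made on test day. Clinical isolates were stored at −70°C in 20% skim milk, subcultured twice, and 48-h cell paste was suspended in brucella broth to 0.5 McFarland. About 10^5 CFU/spot was applied with a Steers replicator. Plates were incubated 44 h at 37°C anaerobically. MIC was the lowest concentration giving complete inhibition or marked growth reduction versus the drug-free control.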

[2] = tested on: Bacteroides caccae; assay: Antimicrobial activity against Bacteroides caccae under anaerobic conditions after 44 hrs by CLSI-M11-47 protocol based agar dilution method; assay type: functional; method in brief: as §1
[3] = tested on: Parabacteroides distasonis; assay: Antimicrobial activity against Bacteroides distasonis under anaerobic conditions after 44 hrs by CLSI-M11-47 protocol based agar dilution method; assay type: functional; method in brief: as §1
[4] = tested on: Bacteroides uniformis; assay: Antimicrobial activity against Bacteroides uniformis under anaerobic conditions after 44 hrs by CLSI-M11-47 protocol based agar dilution method; assay type: functional; method in brief: as §1
[5] = tested on: Fusobacterium mortiferum; assay: Antimicrobial activity against Fusobacterium mortiferum under anaerobic conditions after 44 hrs by CLSI-M11-47 protocol based agar dilution method; assay type: functional; method in brief: as §1
[6] = tested on: Fusobacterium varium; assay: Antimicrobial activity against Fusobacterium varium under anaerobic conditions after 44 hrs by CLSI-M11-47 protocol based agar dilution method; assay type: functional
Method in brief: (§2)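 Clinical isolates were stored at −70°C in 20% skim milk and identified phenotypically or by partial 16S rRNA sequencing. Each strain was subcultured twice from frozen stock. Cell paste from 48-h cultures was suspended in brucella broth to a 0.5 McFarland standard. About 10^5 CFU per spot were applied by Steers replicator to agar dilution plates prepared on the day of testing. Plates were incubated 44 h at 37°C in an anaerobic chamber. MIC was taken as the lowest concentration giving complete inhibition or marked reduction of growth versus the drug-free control.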

[7] = tested on: Veillonella; assay: Antimicrobial activity against Veillonella spp. under anaerobic conditions after 44 hrs by CLSI-M11-47 protocol based agar dilution method; assay type: functional; method in brief: as §2
[8] = tested on: Anaerococcus prevotii; assay: Antimicrobial activity against Anaerococcus prevotii under anaerobic conditions after 44 hrs by CLSI-M11-47 protocol based agar dilution method; assay type: functional; method in brief: as §1
[9] = tested on: Parvimonas micra; assay: Antimicrobial activity against Parvimonas micra under anaerobic conditions after 44 hrs by CLSI-M11-47 protocol based agar dilution method; assay type: functional; method in brief: as §2
[10] = tested on: Peptostreptococcus anaerobius; assay: Antimicrobial activity against Peptostreptococcus anaerobius under anaerobic conditions after 44 hrs by CLSI-M11-47 protocol based agar dilution method; assay type: functional; method in brief: as §2
[11] = tested on: Peptostreptococcus stomatis; assay: Antimicrobial activity against Peptostreptococcus stomatis under anaerobic conditions after 44 hrs by CLSI-M11-47 protocol based agar dilution method; assay type: functional; method in brief: as §2
[12] = tested on: Anaerococcus lactolyticus; assay: Antimicrobial activity against Anaerococcus lactolyticus under anaerobic conditions after 44 hrs by CLSI-M11-47 protocol based agar dilution method; assay type: functional; method in brief: as §1
[13] = tested on: Anaerococcus murdochii; assay: Antimicrobial activity against Anaerococcus murdochii under anaerobic conditions after 44 hrs by CLSI-M11-47 protocol based agar dilution method; assay type: functional; method in brief: as §1
[14] = tested on: Anaerococcus octavius; assay: Antimicrobial activity against Anaerococcus octavius under anaerobic conditions after 44 hrs by CLSI-M11-47 protocol based agar dilution method; assay type: functional; method in brief: as §1
[15] = tested on: Anaerococcus; assay: Antimicrobial activity against Anaerococcus sp. under anaerobic conditions after 44 hrs by CLSI-M11-47 protocol based agar dilution method; assay type: functional; method in brief: as §1
[16] = tested on: Gemella morbillorum; assay: Antimicrobial activity against Gemella morbillorum under anaerobic conditions after 44 hrs by CLSI-M11-47 protocol based agar dilution method; assay type: functional; method in brief: as §2
[17] = tested on: Peptoniphilus lacrimalis; assay: Antimicrobial activity against Peptoniphilus lacrimalis under anaerobic conditions after 44 hrs by CLSI-M11-47 protocol based agar dilution method; assay type: functional; method in brief: as §2
[18] = tested on: Actinomyces israelii; assay: Antimicrobial activity against Actinomyces israelii under anaerobic conditions after 44 hrs by CLSI-M11-47 protocol based agar dilution method; assay type: functional; method in brief: as §1
[19] = tested on: Schaalia meyeri; assay: Antimicrobial activity against Actinomyces meyeri under anaerobic conditions after 44 hrs by CLSI-M11-47 protocol based agar dilution method; assay type: functional; method in brief: as §1
[20] = tested on: Actinomyces neuii subsp. anitratus; assay: Antimicrobial activity against Actinomyces neuii subsp. anitratus under anaerobic conditions after 44 hrs by CLSI-M11-47 protocol based agar dilution method; assay type: functional, Winkia neuii subsp. anitrata; settings: Winkia neuii; method in brief: as §1
[21] = tested on: Propionibacterium avidum; assay: Antimicrobial activity against Propionibacterium avidum under anaerobic conditions after 44 hrs by CLSI-M11-47 protocol based agar dilution method; assay type: functional; settings: Cutibacterium avidum; method in brief: as §2
[22] = tested on: Eggerthella lenta; assay: Antimicrobial activity against Eggerthella lenta under anaerobic conditions after 44 hrs by CLSI-M11-47 protocol based agar dilution method; assay type: functional; method in brief: as §1
[23] = tested on: Eubacterium saburreum; assay: Antimicrobial activity against Eubacterium saburreum under anaerobic conditions after 44 hrs by CLSI-M11-47 protocol based agar dilution method; assay type: functional; settings: Lachnoanaerobaculum saburreum; method in brief: as §1
[24] = tested on: Mogibacterium timidum; assay: Antimicrobial activity against Mogibacterium timidum under anaerobic conditions after 44 hrs by CLSI-M11-47 protocol based agar dilution method; assay type: functional; method in brief: as §2
[25] = tested on: Lacticaseibacillus casei; assay: Antimicrobial activity against Lactobacillus casei under anaerobic conditions after 44 hrs by CLSI-M11-47 protocol based agar dilution method; assay type: functional; method in brief: as §2
[26] = tested on: Clostridium bolteae; assay: Antimicrobial activity against Clostridium bolteae under anaerobic conditions after 44 hrs by CLSI-M11-47 protocol based agar dilution method; assay type: functional; settings: Enterocloster bolteae; method in brief: as §1
[27] = tested on: Paraclostridium bifermentans; assay: Antimicrobial activity against Clostridium bifermentans under anaerobic conditions after 44 hrs by CLSI-M11-47 protocol based agar dilution method; assay type: functional; method in brief: as §1
[28] = tested on: Clostridium butyricum; assay: Antimicrobial activity against Clostridium butyricum under anaerobic conditions after 44 hrs by CLSI-M11-47 protocol based agar dilution method; assay type: functional
[29] = tested on: Clostridium celerecrescens; assay: Antimicrobial activity against Clostridium celerecrescens under anaerobic conditions after 44 hrs by CLSI-M11-47 protocol based agar dilution method; assay type: functional; settings: Lacrimispora celerecrescens; method in brief: as §1
[30] = tested on: Clostridium hylemonae; assay: Antimicrobial activity against Clostridium hylemonae under anaerobic conditions after 44 hrs by CLSI-M11-47 protocol based agar dilution method; assay type: functional; method in brief: as §1
[31] = tested on: Clostridium subterminale; assay: Antimicrobial activity against Clostridium subterminale under anaerobic conditions after 44 hrs by CLSI-M11-47 protocol based agar dilution method; assay type: functional; method in brief: as §1
[32] = tested on: Clostridium symbiosum; assay: Antimicrobial activity against Clostridium symbiosum under anaerobic conditions after 44 hrs by CLSI-M11-47 protocol based agar dilution method; assay type: functional; method in brief: as §1

Question: Which results are given for `Cc1ncc([N+](=O)[O-])n1CCO` [METRONIDAZOLE]?
Answer: MIC50 [1]: 1 µg/mL (≈ 5.84 µM); MIC90 [1]: 2 µg/mL (≈ 11.7 µM); MIC50 [2]: 1 µg/mL (≈ 5.84 µM); MIC90 [2]: 2 µg/mL (≈ 11.7 µM); MIC50 [3]: 1 µg/mL (≈ 5.84 µM); MIC90 [3]: 2 µg/mL (≈ 11.7 µM); MIC50 [4]: 1 µg/mL (≈ 5.84 µM); MIC90 [4]: 2 µg/mL (≈ 11.7 µM); MIC50 [5]: 0.5 µg/mL (≈ 2.92 µM); MIC90 [5]: 1 µg/mL (≈ 5.84 µM); MIC50 [6]: 0.25 µg/mL (≈ 1.46 µM); MIC90 [6]: 0.5 µg/mL (≈ 2.92 µM); MIC50 [7]: 2 µg/mL (≈ 11.7 µM); MIC90 [7]: 8 µg/mL (≈ 46.7 µM); MIC50 [8]: 1 µg/mL (≈ 5.84 µM); MIC90 [8]: 2 µg/mL (≈ 11.7 µM); MIC50 [9]: 0.25 µg/mL (≈ 1.46 µM); MIC90 [9]: 0.25 µg/mL (≈ 1.46 µM); MIC50 [10]: 0.5 µg/mL (≈ 2.92 µM); MIC90 [10]: 1 µg/mL (≈ 5.84 µM); MIC50 [11]: 0.5 µg/mL (≈ 2.92 µM); MIC90 [11]: 1 µg/mL (≈ 5.84 µM); MIC50 [12]: 1 µg/mL (≈ 5.84 µM); MIC90 [12]: 4 µg/mL (≈ 23.4 µM); MIC50 [13]: 1 µg/mL (≈ 5.84 µM); MIC90 [13]: 4 µg/mL (≈ 23.4 µM); MIC50 [14]: 1 µg/mL (≈ 5.84 µM); MIC90 [14]: 4 µg/mL (≈ 23.4 µM); MIC50 [15]: 1 µg/mL (≈ 5.84 µM); MIC90 [15]: 4 µg/mL (≈ 23.4 µM); MIC50 [16]: 1 µg/mL (≈ 5.84 µM); MIC90 [16]: 4 µg/mL (≈ 23.4 µM); MIC50 [17]: 1 µg/mL (≈ 5.84 µM); MIC90 [17]: 4 µg/mL (≈ 23.4 µM); MIC50 [18]: > 32 µg/mL; MIC90 [18]: > 32 µg/mL; MIC50 [19]: > 32 µg/mL; MIC90 [19]: > 32 µg/mL; MIC50 [20]: > 32 µg/mL; MIC90 [20]: > 32 µg/mL; MIC50 [21]: > 32 µg/mL; MIC90 [21]: > 31 µg/mL; MIC50 [22]: 1 µg/mL (≈ 5.84 µM); MIC90 [22]: 1 µg/mL (≈ 5.84 µM); MIC50 [23]: 0.5 µg/mL (≈ 2.92 µM); MIC90 [23]: 1 µg/mL (≈ 5.84 µM); MIC50 [24]: 0.5 µg/mL (≈ 2.92 µM); MIC90 [24]: 1 µg/mL (≈ 5.84 µM); MIC50 [25]: > 64 µg/mL; MIC90 [25]: > 64 µg/mL; MIC50 [26]: 0.06 µg/mL (≈ 0.351 µM); MIC90 [26]: 0.25 µg/mL (≈ 1.46 µM); MIC50 [27]: 0.5 µg/mL (≈ 2.92 µM); MIC90 [27]: 4 µg/mL (≈ 23.4 µM); MIC50 [28]: 0.5 µg/mL (≈ 2.92 µM); MIC90 [28]: 4 µg/mL (≈ 23.4 µM); MIC50 [29]: 0.5 µg/mL (≈ 2.92 µM); MIC90 [29]: 4 µg/mL (≈ 23.4 µM); MIC50 [30]: 0.5 µg/mL (≈ 2.92 µM); MIC90 [30]: 4 µg/mL (≈ 23.4 µM); MIC50 [31]: 0.5 µg/mL (≈ 2.92 µM); MIC90 [31]: 4 µg/mL (≈ 23.4 µM); MIC50 [32]: 0.5 µg/mL (≈ 2.92 µM); MIC90 [32]: 4 µg/mL (≈ 23.4 µM)
